# Screens: PubChem BioAssay, several laboratories
# An excerpt weighted towards active compounds, which were near 2.2% of everything screened.
# ABHD5 PLIN5 PPI = ABHD5-PLIN5 protein interaction inhibition | Split G. princeps luciferase complementation, luminescence, 4 h | inhibition, % at 4 µM | 0.78% of 360,000 active | AID 602281;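 active = inhibition above the mean inhibition across every tested compound plus 3 SD, cut at about 22% in these data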;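 note: 0% = DMSO only wells and the 100% control is not disclosed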
# Target sequence (Q00G26 whole entry, looked up): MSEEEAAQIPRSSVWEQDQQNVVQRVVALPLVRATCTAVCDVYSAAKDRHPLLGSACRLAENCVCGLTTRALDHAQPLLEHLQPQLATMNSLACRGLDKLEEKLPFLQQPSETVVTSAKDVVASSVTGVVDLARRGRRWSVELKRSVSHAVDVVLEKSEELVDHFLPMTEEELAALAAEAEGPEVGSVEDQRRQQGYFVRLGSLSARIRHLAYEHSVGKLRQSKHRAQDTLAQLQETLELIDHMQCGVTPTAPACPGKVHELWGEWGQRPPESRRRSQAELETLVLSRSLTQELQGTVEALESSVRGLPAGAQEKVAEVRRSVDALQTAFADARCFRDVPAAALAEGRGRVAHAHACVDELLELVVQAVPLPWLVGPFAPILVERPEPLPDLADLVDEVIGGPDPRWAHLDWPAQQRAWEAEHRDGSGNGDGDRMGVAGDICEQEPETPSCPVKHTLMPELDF
# Target sequence (Q8WTS1 whole entry, looked up): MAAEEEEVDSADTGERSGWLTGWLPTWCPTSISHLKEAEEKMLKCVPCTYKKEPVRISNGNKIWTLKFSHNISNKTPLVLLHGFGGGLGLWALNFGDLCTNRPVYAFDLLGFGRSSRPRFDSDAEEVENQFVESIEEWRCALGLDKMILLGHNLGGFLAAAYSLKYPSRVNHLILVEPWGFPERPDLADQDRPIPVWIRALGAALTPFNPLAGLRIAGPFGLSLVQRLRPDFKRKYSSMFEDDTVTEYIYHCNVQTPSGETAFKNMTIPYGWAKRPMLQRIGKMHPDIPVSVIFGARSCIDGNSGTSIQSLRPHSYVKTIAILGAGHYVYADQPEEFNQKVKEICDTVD
# Exocytosis inh = lytic granule exocytosis inhibition; inhibition, % at 10 µM; TALL-104 LAMP-1 surface exposure, flow cytometry; cells stimulated with thapsigargin and PMA; 0.66% of 360,000 active;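 active = inhibition above about 55%, limit read from the data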
# PfGluPho inh = PfG6PD (Plasmodium falciparum) enzyme inhibition. PfGluPho enzyme, NADPH resazurin-diaphorase fluorescence. inhibition, % at 20 µM. 0.78% of 350,000 active. AID 504690;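 active = inhibition reaching at least a set limit at 20 µM in the primary screen, cut at about 59% in these data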;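 note: 0% = DMSO wells with substrate and 100% = DMSO wells lacking glucose-6-phosphate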
# HKDC1 inhibitor = HKDC1 (human) hexokinase inhibition; recombinant HKDC1, G6PDH/diaphorase resazurin coupled fluorescence; inhibition, % at 20 µM; 0.16% of 340,000 active;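 active = inhibition above about 35% when tested at 20 µM, limit read from the data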;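 note: plate controls were DMSO wells with enzyme for no effect and DMSO wells lacking enzyme for full effect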
#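 Material – in-house recombinant HK5 (HKDC1) enzyme · Quantity – HKDC1 at 5 µg/mL · Buffer or medium – pH 8.0 Tris buffer with 10 mM MgCl2 · Reagent – glucose with 1 mM ATP · Dosing – single 20 µM dose · Times – reaction time 90 min, room temperature, protected from light · Technique – resorufin fluorescence at 613 nm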
# PfGluPho conf = PfG6PD inhibition, single-dose confirmed; 34% of 2,400 active; shares compounds with PfGluPho inh; recombinant PfGluPho, NADPH-diaphorase-resazurin fluorescence; inhibition, % at 20 µM;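 active = inhibition of at least 50% at 20 µM in any single replicate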;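 note: 0% = DMSO with substrate and 100% = DMSO lacking glucose-6-phosphate substrate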
# Diaphorase 10uM = inhibits diaphorase or oxidizes, flagging false PfG6PD hits | diaphorase-coupled resazurin reduction, fluorescence, NADPH 10 uM | shares compounds with PfGluPho inh | AID 504862 | inhibition, % at 20 µM | 39% of 820 active;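 active = average inhibition reaching 50% or more with the compound at 20 µM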;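 note: resorufin red fluorescence formed as diaphorase reduces resazurin using NADPH; 0% = DMSO with enzyme and 100% = DMSO without enzyme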
# Diaph ctr 30uM = diaphorase inhibition or oxidation at 30 uM NADPH. 29% of 820 active. inhibition, % at 20 µM. AID 504863. Diaphorase/resazurin coupled assay, resorufin fluorescence. shares compounds with PfGluPho inh;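 active = inhibition averaging 50% or more, tested at 20 µM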;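 note: 0% = DMSO with enzyme and 100% = DMSO wells lacking diaphorase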
# Starred values were filed as active, the others as inactive; . = no result given.
SMILES,ABHD5 PLIN5 PPI,Exocytosis inh,PfGluPho inh,HKDC1 inhibitor,PfGluPho conf,others
COc1cc(SC)ccc1C(=O)Nc1ccc2ncccc2c1,1,30,81*,-2,12,
CCCCC(OC(=O)CN1C(=O)COc2ccccc21)C(=O)NC1CCCCC1 (configuration not stated),-8,-15,1,-6,.,
CC(=O)Nc1ccccc1C(=O)C(=O)Nc1ccc(F)c(Cl)c1,1,1,-5,2,.,
CCOC(=O)[C@@H]1[C@H]2COc3ccc(Br)cc3[C@@H]2N2C(=O)N(c3cccc(F)c3)C(=O)[C@]12C,-8,1,3,-1,.,
CC(=O)c1cccc(NC(=O)c2cnn(-c3ccccc3)c2C)c1,-9,-6,75*,6,51*,Diaphorase 10uM=41;Diaph ctr 30uM=35
O=C(Oc1c(Br)cc(C(=S)N2CCOCC2)cc1Br)c1ccc(Cl)cc1,-3,-2,67*,2,9,
CCN(CCO)CC1CCCC2CCCCC21 (configuration not stated),3,-9,.,.,.,
COc1ccc(C(=O)NCC(=O)N2CCN(C(=O)c3ccco3)CC2)cc1,0,-2,-3,-4,.,
Cn1c(COc2ccccc2O)[n+](C)c2ccccc21,-6,-16,-7,-2,.,
CCc1ccc(NC(=O)CSc2nc3ccccc3nc2N2CCCC2)cc1,-3,-4,22,2,.,
S=c1ncc2[nH]c(=S)[nH]c2[nH]1,15,13,68*,0,59*,Diaphorase 10uM=-21;Diaph ctr 30uM=2
COc1ccc(OC)c(/C=N/NC(=O)c2c(C)nc3ccc(C)cn23)c1,-5,-7,62*,-2,43,
COc1ccc(/C=N/NC(=O)c2cccc(O)c2)cc1Cn1nc(C)c([N+](=O)[O-])c1C,-4,1,9,-15,.,
CCCCCn1c(N2CCC(Cc3ccccc3)CC2)nc2c1c(=O)[nH]c(=O)n2C,-8,1,66*,4,-12,
N#Cc1cc(-c2ccccc2)nn1-c1ccccc1,2,-3,80*,31,34,
CC(C)N1CC2=C(OC(N)=C(C#N)C2c2cccnc2)/C(=C/c2cccnc2)C1 (configuration not stated),1,4,-6,-1,.,
Cc1cc2nc(-c3ccc(SCc4ccc(C(=O)O)cc4)nc3)[nH]c2cc1C,-6,3,72*,-1,30,
CCOc1ccc(C(=S)NC2CCCCC2)cc1OCC,-7,-22,65*,-6,23,
NS(=O)(=O)c1cccc(NC(=O)CN2C(=O)C(=O)N(Cc3ccccc3)C2=O)c1,7,0,-5,-2,.,
Cc1c(C(=O)N2CCCCC2)c(S(=O)(=O)NCCc2ccc(Cl)cc2)c(C)n1C,-2,1,-1,-3,.,
Cc1nc(N2CCC3(CC2)OCCO3)c2nnn(Cc3ccccc3F)c2n1,-7,-3,61*,-4,31,
COc1cccc(N2CCN(c3nc(C)cc(=O)[nH]3)CC2)c1,0,-6,6,-2,.,
CCOC(=O)NC(N(O)c1cccc(Cl)c1)C(Cl)(Cl)Cl (configuration not stated),-15,-4,85*,3,18,
COc1ccc(-c2cn3c(C)c(C(=O)Nc4cccc(NC(C)=O)c4)sc3n2)cc1,4,0,33,0,.,
OCC[C@@H]1C[C@@H](O)[C@H](O)[C@@]2(Cc3ccccc3O2)O1,8,-8,0,-1,.,
SMILES,ABHD5 PLIN5 PPI,Exocytosis inh,PfGluPho inh,HKDC1 inhibitor,PfGluPho conf,others
COC(=O)c1cc(C)[nH]c2c(C)cc3nc4ccccc4c3c12,-6,7,71*,3,-12,
COc1ccc2ccccc2c1C1CC(=O)N2CN(Cc3ccco3)CSC2=C1C#N (configuration not stated),-14,16,68*,13,42,
CCOc1ccc(N(CC(=O)NCc2ccc(F)cc2)C(=O)c2ccco2)cc1,3,3,-2,-4,.,
CCSc1nnc(NC(=O)c2ccccc2C)s1,-4,-2,10,-9,.,
O=[N+]([O-])c1cnc(Sc2ccncn2)c([N+](=O)[O-])c1,-9,68*,80*,.,59*,Diaphorase 10uM=9;Diaph ctr 30uM=13
O=C(/C=C/c1cccnc1)c1ccccc1O,13,-3,-2,1,.,
O=c1ccn(C2CCCO2)c(=O)[nH]1 (configuration not stated),-7,4,-3,-5,.,
CC1=C(c2ccccc2)[N+](=O)C2(CCCC2)N1[O-],1,0,-2,-2,.,
COc1ccc(C(=O)c2c3ccc(C(F)(F)F)cc3[n+]([O-])n2CCCN)cc1,11,17,-8,-2,.,
Nc1ccccc1C=C1Cc2ccccc2C1=O,11,5,32,4,.,
O=C(Nc1nc2c(s1)CCCC2)c1ccc(Br)s1,-3,0,68*,-7,26,
O=C(CSc1nnc2c(n1)[nH]c1ccccc12)Nc1ccc2c(c1)OCO2,1,-2,64*,-5,0,
Cc1ccc(Cc2c(-c3ccc(Br)cc3)nc3cc(C)ccn23)cc1,-5,12,109*,.,14,
Cc1ccc(NNC(=O)Nc2ccc(Cl)cc2)nn1,-3,12,68*,2,26,
O=S(=O)(c1ccccc1)N1CCN=C1SCc1c(F)cccc1Cl,-6,1,106*,-1,32,
COc1ccc(C(=O)CNc2cccc(F)c2)cc1,6,-9,-15,-5,.,
O=c1[nH]nc(-c2n[nH]c(=O)o2)o1,-1,-5,19,-8,.,
Cn1c(=O)[nH]c(=O)c2c1nc(SCC(=O)O)n2CCc1ccccc1,0,-2,63*,-6,9,
CCOC(=O)C1=NN(C(C)=O)C2C(=O)N(CC)C(=O)C12 (configuration not stated),-7,-5,-4,-4,.,
CC1CCCCC12NC(=S)N(c1ccccc1)N2 (configuration not stated),-3,11,60*,-2,-8,
Cc1ccc(NN2C(=O)C=CC2=O)cc1,-1,0,6,-14,.,
Cc1ccc2c(c1)c1ccc3c(c1n2C)C(=O)C=CC3=O,5,3,66*,2,46,
CCOC(=O)c1cc(=O)c2ccc(OCC(=O)Nc3ccc(F)cc3)cc2o1,4,-3,0,0,.,
CCOC(=O)Cc1nnc(NC(=O)CCc2ccccc2)s1,-2,-6,7,-5,.,
O=C(Nc1nnc(C(F)(F)F)s1)c1ccc(Br)s1,-2,6,85*,2,72*,Diaphorase 10uM=65*;Diaph ctr 30uM=52*
